Measured values reported in publication PMC4561207 (Child's nervous system : ChNS : official journal of the …, 2015).

Test: Adverse events regardless of attribution
Type: in vivo, human
Method in brief: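 Children with recurrent/refractory CNS tumours took oral drug once daily, continuously, in 28-day cycles. Dosing was stratified by EIACD use, with start/escalation levels 20–40 mg/m² (no EIACD) or 15–32 mg/m² (EIACD). Monitoring included weekly exam, serum chemistries, CBC and urine protein for 8 weeks, and TSH before each cycle. Events other than hypertension were graded by CTCAE v3, later v4.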

COc1cc2c(Oc3ccc4[nH]c(C)cc4c3F)ncnc2cc1OCCCN1CCCC1 [cediranib, Cediranib]
Anemia, events (patients) (grade 3 AE): 2(2)
Aspartate aminotransferase increased, events (patients) (grade 3 AE): 2(2)
Blurred vision, events (patients) (grade 3 AE): 1(1)
Capillary leak syndrome, events (patients) (grade 3 AE): 1(1)
Chest wall pain, events (patients) (grade 3 AE): 1(1)
Confusion, events (patients) (grade 3 AE): 1(1)
Dehydration, events (patients) (grade 3 AE): 4(4)
Depressed level of consciousness, events (patients) (grade 3 AE): 2(2)
Diarrhea, events (patients) (grade 3 AE): 3(3)
Dysphasia, events (patients) (grade 3 AE): 2(2)
Enterocolitis, events (patients) (grade 3 AE): 1(1)
Eye disorders - Other, specify, events (patients) (grade 3 AE): 1(1)
Fatigue, events (patients) (grade 3 AE): 4(4)
Headache, events (patients) (grade 3 AE): 7(5)
Hydrocephalus, events (patients) (grade 3 AE): 2(2)
Hyperkalemia, events (patients) (grade 3 AE): 1(1)
Hypermagnesemia, events (patients) (grade 3 AE): 1(1)
Hypernatremia, events (patients) (grade 3 AE): 2(1)
Hypertension, events (patients) (grade 3 AE): 10(10)
Hypertriglyceridemia, events (patients) (grade 3 AE): 1(1)
Hypokalemia, events (patients) (grade 3 AE): 3(2)
Hyponatremia, events (patients) (grade 3 AE): 5(5)
Lipase increased, events (patients) (grade 3 AE): 1(1)
Lymphocyte count decreased, events (patients) (grade 3 AE): 5(3)
Mucositis oral, events (patients) (grade 3 AE): 1(1)
Nausea, events (patients) (grade 3 AE): 3(3)
Neutrophil count decreased, events (patients) (grade 3 AE): 2(2)
Oral pain, events (patients) (grade 3 AE): 2(2)
Palmar-plantar erythrodysesthesia syndrome, events (patients) (grade 3 AE): 3(3)
Peripheral motor neuropathy, events (patients) (grade 3 AE): 2(2)
Proteinuria, events (patients) (grade 3 AE): 3(3)
Reversible posterior leukoencephalopathy syndrome, events (patients) (grade 3 AE): 1(1)
Seizure, events (patients) (grade 3 AE): 3(3)
Vomiting, events (patients) (grade 3 AE): 2(2)
Weight loss, events (patients) (grade 3 AE): 1(1)
White blood cell decreased, events (patients) (grade 3 AE): 1(1)
Alanine aminotransferase increased, events (patients) (grade 4 AE): 1(1)
Aspartate aminotransferase increased, events (patients) (grade 4 AE): 1(1)
Hypernatremia, events (patients) (grade 4 AE): 2(1)
Hyponatremia, events (patients) (grade 4 AE): 1(1)
Hypothyroidism, events (patients) (grade 4 AE): 1(1)
Lymphocyte count decreased, events (patients) (grade 4 AE): 1(1)
Nervous system disorders - Other, specify, events (patients) (grade 4 AE): 1(1)
Papilledema, events (patients) (grade 4 AE): 1(1)
Seizure, events (patients) (grade 4 AE): 1(1)
Abdominal pain, events (patients) (total AE): 11(11)
Acidosis, events (patients) (total AE): 7(5)
Alanine aminotransferase increased, events (patients) (total AE): 70(30)
Alkaline phosphatase increased, events (patients) (total AE): 4(3)
Anal mucositis, events (patients) (total AE): 1(1)
Anal pain, events (patients) (total AE): 1(1)
Anemia, events (patients) (total AE): 7(6)
Anorexia, events (patients) (total AE): 15(12)
Arthralgia, events (patients) (total AE): 1(1)
Aspartate aminotransferase increased, events (patients) (total AE): 45(23)
Back pain, events (patients) (total AE): 5(4)
Blood bilirubin increased, events (patients) (total AE): 18(10)
Blurred vision, events (patients) (total AE): 1(1)
Bone pain, events (patients) (total AE): 3(2)
Capillary leak syndrome, events (patients) (total AE): 1(1)
Cardiac troponin I increased, events (patients) (total AE): 1(1)
Chest wall pain, events (patients) (total AE): 2(2)
Cholesterol high, events (patients) (total AE): 1(1)
Chronic kidney disease, events (patients) (total AE): 1(1)
Confusion, events (patients) (total AE): 2(2)
Constipation, events (patients) (total AE): 9(4)
Cough, events (patients) (total AE): 5(4)
Creatinine increased, events (patients) (total AE): 5(3)
Dehydration, events (patients) (total AE): 8(7)
Depressed level of consciousness, events (patients) (total AE): 2(2)
Depression, events (patients) (total AE): 3(3)
Diarrhea, events (patients) (total AE): 63(32)
Dizziness, events (patients) (total AE): 5(3)
Dry mouth, events (patients) (total AE): 1(1)
Dry skin, events (patients) (total AE): 1(1)
Dyspepsia, events (patients) (total AE): 4(4)
Dysphasia, events (patients) (total AE): 3(3)
Edema face, events (patients) (total AE): 1(1)
Edema limbs, events (patients) (total AE): 2(2)
Endocrine disorders - Other, specify, events (patients) (total AE): 2(2)
Enterocolitis, events (patients) (total AE): 1(1)
Epistaxis, events (patients) (total AE): 6(5)
Eye disorders - Other, specify, events (patients) (total AE): 2(2)
Fatigue, events (patients) (total AE): 25(20)
Fecal incontinence, events (patients) (total AE): 2(2)
Fever, events (patients) (total AE): 3(3)
Flushing, events (patients) (total AE): 3(1)
GGT increased, events (patients) (total AE): 1(1)
Gastritis, events (patients) (total AE): 2(2)
Gastrointestinal disorders - Other, specify, events (patients) (total AE): 2(2)
Headache, events (patients) (total AE): 38(19)
Hematuria, events (patients) (total AE): 5(3)
Hemoglobin increased, events (patients) (total AE): 12(6)
Hoarseness, events (patients) (total AE): 1(1)
Hydrocephalus, events (patients) (total AE): 4(3)
Hypercalcemia, events (patients) (total AE): 6(3)
Hyperglycemia, events (patients) (total AE): 22(16)
Hyperkalemia, events (patients) (total AE): 4(4)
Hypermagnesemia, events (patients) (total AE): 15(9)
Hypernatremia, events (patients) (total AE): 16(5)
Hypertension, events (patients) (total AE): 59(38)
Hyperthyroidism, events (patients) (total AE): 2(2)
Hypertriglyceridemia, events (patients) (total AE): 1(1)
Hypoalbuminemia, events (patients) (total AE): 34(17)
Hypocalcemia, events (patients) (total AE): 26(16)
Hypoglycemia, events (patients) (total AE): 6(5)
Hypokalemia, events (patients) (total AE): 23(18)
Hypomagnesemia, events (patients) (total AE): 9(7)
Hyponatremia, events (patients) (total AE): 29(13)
Hypophosphatemia, events (patients) (total AE): 21(13)
Hypothyroidism, events (patients) (total AE): 21(15)
Hypoxia, events (patients) (total AE): 1(1)
INR increased, events (patients) (total AE): 1(1)
Intracranial hemorrhage, events (patients) (total AE): 4(4)
Investigations - Other, specify, events (patients) (total AE): 2(2)
Joint effusion, events (patients) (total AE): 1(1)
Leukoencephalopathy, events (patients) (total AE): 1(1)
Lipase increased, events (patients) (total AE): 2(1)
Lymphocyte count decreased, events (patients) (total AE): 31(13)
Malaise, events (patients) (total AE): 3(1)
Mucositis oral, events (patients) (total AE): 4(4)
Myalgia, events (patients) (total AE): 3(3)
Nausea, events (patients) (total AE): 25(16)
Nervous system disorders - Other, specify, events (patients) (total AE): 4(4)
Neutrophil count decreased, events (patients) (total AE): 23(11)
Non-cardiac chest pain, events (patients) (total AE): 3(3)
Oral pain, events (patients) (total AE): 4(4)
Pain in extremity, events (patients) (total AE): 9(7)
Pain, events (patients) (total AE): 4(4)
Palmar-plantar erythrodysesthesia syndrome, events (patients) (total AE): 17(7)
Papilledema, events (patients) (total AE): 1(1)
Pericardial effusion, events (patients) (total AE): 1(1)
Peripheral motor neuropathy, events (patients) (total AE): 4(4)
Platelet count decreased, events (patients) (total AE): 26(18)
Pleural effusion, events (patients) (total AE): 1(1)
Proteinuria, events (patients) (total AE): 40(21)
Rash acneiform, events (patients) (total AE): 2(2)
Rash maculo-papular, events (patients) (total AE): 6(5)
Rectal pain, events (patients) (total AE): 1(1)
Renal and urinary disorders - Other, specify, events (patients) (total AE): 1(1)
Respiratory, thoracic and mediastinal disorders - Other, specify, events (patients) (total AE): 2(2)
Reversible posterior leukoencephalopathy syndrome, events (patients) (total AE): 2(1)
Seizure, events (patients) (total AE): 7(6)
Serum amylase increased, events (patients) (total AE): 1(1)
Skin and subcutaneous tissue disorders - Other, specify, events (patients) (total AE): 2(2)
Skin ulceration, events (patients) (total AE): 2(2)
Stomach pain, events (patients) (total AE): 3(3)
Urinary frequency, events (patients) (total AE): 2(2)
Urinary retention, events (patients) (total AE): 3(3)
Vascular disorders - Other, specify, events (patients) (total AE): 2(2)
Voice alteration, events (patients) (total AE): 2(2)
Vomiting, events (patients) (total AE): 41(21)
Weight loss, events (patients) (total AE): 5(5)
White blood cell decreased, events (patients) (total AE): 23(14)
